The source of these data is ChEMBL document CHEMBL1143246, “Design and synthesis of bicyclic pyrimidinones as potent and orally bioavailable HIV-1 integrase inhibitors” (J Med Chem, 2008).

The IC50 is the concentration that gives 50% inhibition. In general, bioavailability refers to the share of a dose that reaches the circulation, judged against a reference dose that is usually intravenous. A low value points to little systemic uptake.

Data set [1] has as its system Human immunodeficiency virus 1. In words: Antiviral activity against HIV1 in human MT4 cell assessed as inhibition of virus spread in presence of 10% fetal bovine serum. Format: functional. Conditions: Human immunodeficiency virus 1, MT4; read-out: CIC95. The method in brief:
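Spread of HIV-1 infection in MT-4 human T-lymphoid cell culture with 10% fetal bovine serum; CIC95 is the concentration inhibiting spread by ≥95%; mean of at least three independent experiments.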

Data set [2] concerns Human immunodeficiency virus 1. The data set can be described thus: Antiviral activity against HIV1 in human MT4 cell assessed as inhibition of virus spread in presence of 50% normal human serum. The class given is functional. Particulars: Human immunodeficiency virus 1, MT4; read-out: CIC95. In outline: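 Spread of HIV-1 infection in MT-4 human T-lymphoid cell culture with 50% normal human serum; CIC95 is the concentration inhibiting spread by ≥95%; mean of at least three independent experiments.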

Data set [3] in a line: Inhibition of recombinant HIV1 integrase strand transfer activity.
Data set [4] concerns Liver microsomes. The data set can be described thus: Metabolic stability in rat liver microsomes in presence of UDPGA. The class given is ADME, Microsome. For orientation: Liver microsomes are vesicles of endoplasmic reticulum, rich in cytochrome P450 enzymes.
The test system of data set [5] is Liver. The data set can be described thus: Metabolic stability in dog liver microsomes in presence of UDPGA. Format: ADME, Canis lupus familiaris, Microsome.
Data set [6] concerns Liver microsomes. In words: Metabolic stability in human liver microsomes in presence of UDPGA. The class given is ADME, Microsome. The method in brief:
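Liver microsomes (1 mg/mL) with test compound at 2 µM, incubated with UDPGA or NADPH; degradation measured by LC/MS/MS after 1 h.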

The species entered for data set [7] is Homo sapiens. In words: Protein binding in human plasma. Particulars: read-out: PPB (converted).
The nature of data set [8]: Oral bioavailability in rat at 3 mg/kg. The class given is ADME, organism-based. Conditions: in vivo. In outline:
(§1)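 In vivo PK: iv dosing in DMSO/PEG400/H₂O mixtures, oral dosing as methylcellulose suspension. Half-life was taken after iv dosing; AUC and Cmax after po dosing.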

Data set [9] can be described thus: Plasma clearance in rat at 3 mg/kg, po or 3 mg/kg, iv. The class given is ADME, organism-based. In outline:
as §1

Each structure is given as a SMILES string. Bounds are passed on as bounds.

As to `CC(c1nc(O)c(O)c(C(=O)NCc2ccc(F)cc2)n1)N(C)C` (stereo not given), the IC95 in data set [1] worked out at 130 nM; in data set [2], 500 nM. Besides, the IC50 in [3] worked out at 100 nM.
Taken in the same sequence, the figures for `CN1CCOCC1c1nc(O)c(O)c(C(=O)NCc2ccc(F)cc2)n1` (stereo not given) were 30 nM, 230 nM and 10 nM.
Consider `O=C(NCc1ccc(F)cc1)c1ncnc(O)c1O`, for which the IC95 in [1] and in data set [2] was greater than 10000 nM each time. Moreover, in data set [3], the IC50 came to 60 nM.
For the compound `CN(C)C(=O)C(=O)N(C)[C@@H]1CCCCn2c1nc(C(=O)NCc1ccc(F)cc1)c(O)c2=O`, the IC95 in data set [1] was 21 nM; in data set [2], 42 nM. Further, the IC50 in data set [3] worked out at 35 nM.
In the same order, the values of `CN1CCN(S(=O)(=O)N(C)[C@@H]2CCCn3c2nc(C(=O)NCc2ccc(F)cc2)c(O)c3=O)CC1` are 13 nM, 20 nM and 10 nM.
Taken in the same sequence, the figures for `CN(C)C(=O)C(=O)N(C)[C@@H]1CCCn2c1nc(C(=O)NCc1ccc(F)cc1)c(O)c2=O` were 67 nM, 98 nM and 19 nM.
Turning to `CN(C(=O)CS(=O)(=O)N(C)C)[C@@H]1CCCn2c1nc(C(=O)NCc1ccc(F)cc1)c(O)c2=O`, the figures for the IC95 in data set [1] and in data set [2] were 31 nM and 62 nM, respectively. The IC50 in [3] was found to be 7 nM.
Consider `O=C(NCc1ccc(F)cc1)c1nc2n(c(=O)c1O)CCCC2`, for which the half-maximal inhibitory concentration (IC50) in [3] is 5 nM.
`CN1CCOCC1c1nc(C(=O)NCc2ccc(F)cc2)c(O)c(=O)n1C` (stereo not given): the IC95 worked out at 60 nM in [1] and 100 nM in data set [2].
For `O=C(NCc1ccc(F)cc1)c1nc2n(c(=O)c1O)CCC2`, the IC50 in data set [3] was determined as 8 nM.
On the same count and under the same terms, next, `O=C(NCc1ccc(F)cc1)c1nc2n(c(=O)c1O)CCCCC2`: 19 nM.
With `CN(C1CCCCn2c1nc(C(=O)NCc1ccc(F)cc1)c(O)c2=O)S(C)(=O)=O` (racemic), the IC95 is 31 nM in data set [1] and 125 nM in data set [2]. For the same compound, the IC50 in data set [3] was determined as 16 nM.
Taken in the same sequence, the figures for `CN(C(=O)C(F)F)C1CCCn2c1nc(C(=O)NCc1ccc(F)cc1)c(O)c2=O` (racemic) were 500 nM, 1000 nM and 18 nM.
With `CC(=O)N(C)C1CCCCn2c1nc(C(=O)NCc1ccc(F)cc1)c(O)c2=O` (racemic), the IC95 in [1] came to 250 nM; in [2], 500 nM. The IC50 in data set [3] is 8 nM.
As for `CN(Cc1ccccc1)C1CCCCn2c1nc(C(=O)NCc1ccc(F)cc1)c(O)c2=O` (racemic), the IC50 in data set [3] is 62 nM.
Still for that read-out and setting: for `CN(Cc1ccccc1)C1CCCn2c1nc(C(=O)NCc1ccc(F)cc1)c(O)c2=O` (racemic) the value was 4 nM.
Take `CC(=O)N(C)C1CCn2c1nc(C(=O)NCc1ccc(F)cc1)c(O)c2=O` (racemic): the IC95 in data set [1] and in data set [2] was greater than 1000 nM throughout. Further, the IC50 in data set [3] is 9 nM.
Take `CC(=O)N(C)C1CCCn2c1nc(C(=O)NCc1ccc(F)cc1)c(O)c2=O` (racemic): the IC95 in data set [1] and in data set [2] was 1000 nM throughout. In addition, the IC50 in data set [3] was 6 nM.
As to `CN(C(=O)CS(C)(=O)=O)C1CCCCn2c1nc(C(=O)NCc1ccc(F)cc1)c(O)c2=O` (racemic), the IC95 in [1] amounted to 63 nM; in data set [2] it was 125 nM. The concentration for half-maximal inhibition (IC50) in data set [3] came out at 17 nM.
In the same order, the values of `CN(C)C(=O)C(=O)N(C)C1CCn2c1nc(C(=O)NCc1ccc(F)cc1)c(O)c2=O` (racemic) are greater than 1000 nM, greater than 1000 nM and 20 nM.
Taken in the same sequence, the figures for `CN(C)C(=O)C(=O)N(C)C1CCCCn2c1nc(C(=O)NCc1ccc(F)cc1)c(O)c2=O` (racemic) were 94 nM, 63 nM and 13 nM.
Consider `O=C(NCc1ccc(F)cc1)c1nc2n(c(=O)c1O)CCCC2N1CCOCC1` (racemic), for which, in data set [3], the IC50 was 5 nM.
As to `CN(C1CCCn2c1nc(C(=O)NCc1ccc(F)cc1)c(O)c2=O)S(=O)(=O)N1CCOCC1` (racemic), the IC95 in data set [1] worked out at 15 nM; in data set [2] it was 31 nM. Further, in [3], the half-inhibitory concentration (IC50) is 11 nM.
For `CN(C)S(=O)(=O)N(C)C1CCCn2c1nc(C(=O)NCc1ccc(F)cc1)c(O)c2=O` (racemic), the IC95 in data set [1] came to 16 nM; in [2], 21 nM. Besides, the IC50 in data set [3] is 5 nM.
In the same order, the values of `CN(C)S(=O)(=O)N(C)C1CCn2c1nc(C(=O)NCc1ccc(F)cc1)c(O)c2=O` (racemic) are greater than 1000 nM, greater than 1000 nM and 45 nM.
In the same order, the values of `CN1CCCN(C2CCCn3c2nc(C(=O)NCc2ccc(F)cc2)c(O)c3=O)S1(=O)=O` (racemic) are 16 nM, 47 nM and 14 nM.
As for `CN(C)S(=O)(=O)N(C)C1CCCCn2c1nc(C(=O)NCc1ccc(F)cc1)c(O)c2=O` (racemic), the IC95 in data set [1] was determined as 31 nM; in [2] it was 125 nM. Moreover, the IC50 in data set [3] turned out to be 10 nM.
Taken in the same sequence, the figures for `CN(C1CCCn2c1nc(C(=O)NCc1ccc(F)cc1)c(O)c2=O)S(=O)(=O)N1CCCCC1` (racemic) were 63 nM, 125 nM and 9 nM.
As to `O=C(NCc1ccc(F)cc1)c1nc2n(c(=O)c1O)CCCC2N1CCCCC1` (racemic), the IC50 in data set [3] came to 4 nM.
As for `CN1CCN(S(=O)(=O)N(C)C2CCCn3c2nc(C(=O)NCc2ccc(F)cc2)c(O)c3=O)CC1` (racemic), the IC95 stood at 6 nM in data set [1] and 20 nM in data set [2]. Also, the IC50 in [3] was determined as 7 nM.
`Cc1nn(C)c(C)c1S(=O)(=O)N(C)C1CCCn2c1nc(C(=O)NCc1ccc(F)cc1)c(O)c2=O` (racemic): the IC95 was found to be 21 nM in data set [1] and 63 nM in data set [2]. For the same compound, the Stability was found to be 94 %/hr in data set [4], 78 %/hr in data set [5] and 90 %/hr in data set [6]. Besides, in data set [3], the IC50 was found to be 7 nM.
Take `CN(C)C1CCn2c1nc(C(=O)NCc1ccc(F)cc1)c(O)c2=O` (racemic): in data set [3], the IC50 stood at 7 nM.
In the case of `CS(=O)(=O)CC(=O)NC1CCCn2c1nc(C(=O)NCc1ccc(F)cc1)c(O)c2=O` (racemic), the IC95 in [1] and in data set [2] was 1000 nM each time. For the same compound, the IC50 in [3] is 7 nM.
With `CN(C(=O)CS(C)(=O)=O)C1CCCn2c1nc(C(=O)NCc1ccc(F)cc1)c(O)c2=O` (racemic), the IC95 in data set [1] is 16 nM; in data set [2], 22 nM. Moreover, the IC50 in data set [3] turned out to be 6 nM. Also, in [7], the fraction unbound is 0.3.
For `CN(C(=O)CS(=O)(=O)N(C)C)C1CCCn2c1nc(C(=O)NCc1ccc(F)cc1)c(O)c2=O` (racemic), the values for the IC95 in data set [1] and in data set [2] were 16 nM and 47 nM, respectively. The IC50 in data set [3] turned out to be 9 nM. In addition, the fraction unbound in [7] was 0.19.
For `O=C(NCc1ccc(F)cc1)c1nc2n(c(=O)c1O)CCCC2N1CCCC1` (racemic), in data set [3], the IC50 worked out at 63 nM.
As for `CN(C1CCCn2c1nc(C(=O)NCc1ccc(F)cc1)c(O)c2=O)S(C)(=O)=O` (racemic), the values for the IC95 in [1] and in data set [2] were 26 nM and 86 nM, respectively. The Stability in data set [4] turned out to be 88 %/hr; in data set [5], 29 %/hr; in data set [6], 74 %/hr. Moreover, the bioavailability in data set [8] was determined as 47%. In data set [9], this compound returned a clearance of 48 mL/min/kg. Also, the IC50 in [3] came out at 12 nM.
As to `CN(C)C1CCCCn2c1nc(C(=O)NCc1ccc(F)cc1)c(O)c2=O` (racemic), in [3], the IC50 is 550 nM.
For `CN(C(=O)Cn1cccn1)C1CCCn2c1nc(C(=O)NCc1ccc(F)cc1)c(O)c2=O` (racemic), the IC95 in data set [1] and in data set [2] was greater than 1000 nM throughout. Moreover, the IC50 in [3] turned out to be 3 nM.
With `CN(C(=O)c1nc2ncccn2n1)C1CCCn2c1nc(C(=O)NCc1ccc(F)cc1)c(O)c2=O` (racemic), the IC95 in [1] and in [2] was 250 nM each time. Moreover, in data set [3], the IC50 was 10 nM.
As to `CN(C1CCCn2c1nc(C(=O)NCc1ccc(F)cc1)c(O)c2=O)S(=O)(=O)N1CCCC1` (racemic), the values for the IC95 in data set [1] and in data set [2] were 16 nM and 47 nM, respectively. Besides, the half-maximal inhibitory concentration (IC50) in [3] is 7 nM.
In the same order, the values of `CN1CCCN(C2CCCCn3c2nc(C(=O)NCc2ccc(F)cc2)c(O)c3=O)S1(=O)=O` (racemic) are 78 nM, 156 nM and 6 nM.
Taken in the same sequence, the figures for `CN(C)C(=O)C(=O)N(C)C1CCCn2c1nc(C(=O)NCc1ccc(F)cc1)c(O)c2=O` (racemic) were 38 nM, 40 nM and 7 nM.
As to `O=C(NCc1ccc(F)cc1)c1nc2n(c(=O)c1O)CCCCC2N1CCOCC1` (racemic), the IC50 in data set [3] amounted to 62 nM.
Same read-out and setting: for `CN(C)C1CCCn2c1nc(C(=O)NCc1ccc(F)cc1)c(O)c2=O` (racemic) the value was 69 nM.
